This is an account of results in ChEMBL document CHEMBL4152271, “Polypharmacological profile of 1,2-dihydro-2-oxo-pyridine-3-carboxamides in the endocannabinoid system” (Eur J Med Chem, 2018).

Calls of active or inactive are those of the source. The calls are words filed in the database; no cut-off is given here. A value given as a limit tells only on which side of the number the result lay.

The test system of the first assay is U-251. Description: Cytotoxicity against human U251MG cells assessed as decrease in cell viability at 0.6 to 40 uM after 48 hrs by MTT assay. It is filed as functional, cell-based. Put shortly: (§1)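 U251MG (EMEM, 10% FBS) or U937 (RPMI 1640, 10% FBS) cells plated at 4x10³/well for 24h, then exposed to compounds (0–40 µM) for 48 h at 37°C. MTT reduction, formazan read at 595 nm. Viability as % of untreated control. Five independent experiments in triplicate, mean ± SD, ANOVA with Bonferroni.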
As to `Cc1c(Br)cn(Cc2ccc(F)cc2)c(=O)c1C(=O)NC1CCCCCC1`, the outcome was inactive.

On to `Cc1c(Br)cnc(OCc2ccc(F)cc2)c1C(=O)NC1CCCCCC1`, for which the outcome was inactive.

On to `COc1ccc(-c2cn(Cc3ccc(F)cc3)c(=O)c(C(=O)NC3CCCCCC3)c2C)cc1`, for which the outcome was inactive.

A further assay deals with T1, Cannabinoid receptor 1 (Homo sapiens, UniProt P21554). In words: Agonist activity at human CB1 receptor expressed in CHO cell membranes after 90 mins by [35S]GTPgammaS binding assay. The format is functional, cell-based.
T1 sequence (P21554 whole entry): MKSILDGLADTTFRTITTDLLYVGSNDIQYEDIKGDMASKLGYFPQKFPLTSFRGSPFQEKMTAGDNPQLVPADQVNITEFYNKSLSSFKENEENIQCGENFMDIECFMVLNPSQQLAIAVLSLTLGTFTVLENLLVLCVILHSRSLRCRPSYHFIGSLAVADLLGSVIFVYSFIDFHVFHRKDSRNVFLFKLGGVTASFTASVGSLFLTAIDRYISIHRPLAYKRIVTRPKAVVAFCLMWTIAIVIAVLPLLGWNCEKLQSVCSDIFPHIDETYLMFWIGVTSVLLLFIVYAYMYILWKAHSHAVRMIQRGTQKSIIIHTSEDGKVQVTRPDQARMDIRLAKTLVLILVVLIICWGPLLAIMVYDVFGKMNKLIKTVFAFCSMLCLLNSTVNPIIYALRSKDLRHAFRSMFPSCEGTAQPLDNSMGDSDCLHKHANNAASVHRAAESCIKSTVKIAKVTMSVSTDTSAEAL
As for `Cc1c(Br)cn(Cc2ccc(F)cc2)c(=O)c1C(=O)NC1CCCCCC1`, a half-maximal response (EC50) required 1.4 nM.

Regarding `Cc1c(Br)cnc(OCc2ccc(F)cc2)c1C(=O)NC1CCCCCC1`, the EC50 came out at 182 nM.

`COc1ccc(-c2cn(Cc3ccc(F)cc3)c(=O)c(C(=O)NC3CCCCCC3)c2C)cc1` came in with an EC50 of 96 nM.

The species named for another assay is Homo sapiens. In words: Selectivity ratio of Ki for human CB1 receptor to Ki for human CB2 receptor. The gist of the method:
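Membranes expressing hCB1 or hCB2 (stably transfected CHO) in 50 mM Tris-HCl, 2.5 mM EDTA, 5 mM MgCl₂, 0.5% fatty acid-free BSA, pH 7.4. Incubated with compound and 0.5 nM [³H]CP55,940 for 90 min at 30 °C. Nonspecific binding with 10 µM […]. GF/B filtration, radioactivity counted, Ki derived. Mean ± SD, at least 3 experiments in triplicate.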
With `Cc1c(Br)cn(Cc2ccc(F)cc2)c(=O)c1C(=O)NC1CCCCCC1`, the Ratio Ki was determined as 0.65.

As to `Cc1c(Br)cnc(OCc2ccc(F)cc2)c1C(=O)NC1CCCCCC1`, the Ratio Ki was determined as 0.18.

Regarding `COc1ccc(-c2cn(Cc3ccc(F)cc3)c(=O)c(C(=O)NC3CCCCCC3)c2C)cc1`, the Ratio Ki was in the range of 2 to 54.

Another assay deals with T1, Cannabinoid receptor 1. In words: Displacement of [3H]-CP55940 from human CB1 receptor expressed in CHO cell membranes after 90 mins.
Consider `Cc1c(Br)cn(Cc2ccc(F)cc2)c(=O)c1C(=O)NC1CCCCCC1`, for which affinity was put at a Ki of 2.3 nM.

In the case of `Cc1c(Br)cnc(OCc2ccc(F)cc2)c1C(=O)NC1CCCCCC1`, the Ki turned out to be 113 nM.

In turn, `COc1ccc(-c2cn(Cc3ccc(F)cc3)c(=O)c(C(=O)NC3CCCCCC3)c2C)cc1` returned a Ki of 30.7 nM.

The target in a further assay is T2, Fatty-acid amide hydrolase 1 (Homo sapiens, UniProt O00519).
T2 sequence (O00519 whole entry): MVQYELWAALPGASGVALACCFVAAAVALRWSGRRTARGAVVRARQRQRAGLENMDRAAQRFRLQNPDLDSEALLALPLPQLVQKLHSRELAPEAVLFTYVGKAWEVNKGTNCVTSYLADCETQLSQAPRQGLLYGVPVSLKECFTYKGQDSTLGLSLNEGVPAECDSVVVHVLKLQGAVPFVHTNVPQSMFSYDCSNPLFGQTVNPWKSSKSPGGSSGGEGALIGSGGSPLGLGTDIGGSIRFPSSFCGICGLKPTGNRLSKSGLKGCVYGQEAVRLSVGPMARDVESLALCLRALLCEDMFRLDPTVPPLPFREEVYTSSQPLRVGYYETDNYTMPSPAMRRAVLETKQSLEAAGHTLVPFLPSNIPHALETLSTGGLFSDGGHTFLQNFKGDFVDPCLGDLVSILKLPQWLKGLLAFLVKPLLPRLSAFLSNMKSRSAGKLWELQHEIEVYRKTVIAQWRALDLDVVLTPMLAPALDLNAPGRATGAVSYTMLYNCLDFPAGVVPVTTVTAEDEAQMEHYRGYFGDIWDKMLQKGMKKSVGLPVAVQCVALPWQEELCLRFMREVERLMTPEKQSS
Description: Inhibition of FAAH in human U937 cells using AEA containing [ethanolamine-1-3H]AEA as substrate preincubated for 30 mins followed by substrate addition and measured after 15 mins by liquid scintillation spectroscopic method. The format is cell-based. Put shortly: (§2)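 U937 cell homogenate (100 µg) in 10 mM Tris-HCl, 1 mM EDTA, pH 8, 0.1% fatty acid-free BSA. Compound at 10 µM screening concentration, 30 min at 37 °C. FAAH: 100 nM AEA with 1 nM [³H]AEA tracer. MAGL: 1 µM 2-OG with 1 nM tritiated tracer. Both 15 min at 37 °C, stopped with CHCl₃:MeOH (1:1), aqueous phase counted.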
Turning to `Cc1c(Br)cn(Cc2ccc(F)cc2)c(=O)c1C(=O)NC1CCCCCC1`, the IC50 amounted to 2300 nM.

`Cc1c(Br)cnc(OCc2ccc(F)cc2)c1C(=O)NC1CCCCCC1` had an IC50 above 10000 nM.

Regarding `COc1ccc(-c2cn(Cc3ccc(F)cc3)c(=O)c(C(=O)NC3CCCCCC3)c2C)cc1`, the IC50 was determined as 1300 nM.

In another assay the target is T3, Cannabinoid receptor 2 (Homo sapiens, UniProt P34972). In words: Agonist activity at human CB2 receptor expressed in CHO cell membranes after 90 mins by [35S]GTPgammaS binding assay relative to control. The format is functional. Put shortly: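 Membranes (5 µg) of hCB2-expressing cells in 50 mM Tris-HCl, 3 mM MgCl₂, 0.2 mM EDTA, 100 mM NaCl, 0.5% fatty acid-free BSA, pH 7.4, with 10 µM GDP and 0.1 nM [³⁵S]GTPγS. Kept on ice, started by vehicle or compound, 90 min at 30 °C. Nonspecific binding with 10 µM GTPγS. Filtered on GF/B, radioactivity counted. At least three experiments in triplicate, mean ± SD.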
T3 sequence (P34972 whole entry): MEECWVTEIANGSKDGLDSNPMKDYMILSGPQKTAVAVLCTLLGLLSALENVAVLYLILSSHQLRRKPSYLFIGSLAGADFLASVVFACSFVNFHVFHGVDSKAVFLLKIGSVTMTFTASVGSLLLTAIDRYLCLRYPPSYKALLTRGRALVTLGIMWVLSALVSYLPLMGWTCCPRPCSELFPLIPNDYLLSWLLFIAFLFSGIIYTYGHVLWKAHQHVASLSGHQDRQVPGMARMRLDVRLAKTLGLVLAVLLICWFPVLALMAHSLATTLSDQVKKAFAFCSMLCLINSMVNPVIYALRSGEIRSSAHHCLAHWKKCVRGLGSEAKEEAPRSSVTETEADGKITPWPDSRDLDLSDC
Regarding `Cc1c(Br)cn(Cc2ccc(F)cc2)c(=O)c1C(=O)NC1CCCCCC1`, the Emax was 134%.

`Cc1c(Br)cnc(OCc2ccc(F)cc2)c1C(=O)NC1CCCCCC1` showed an Emax of 125%.

The compound `COc1ccc(-c2cn(Cc3ccc(F)cc3)c(=O)c(C(=O)NC3CCCCCC3)c2C)cc1` registered an Emax of 99%.

A further assay deals with T4, Monoacylglycerol lipase ABHD6 (Homo sapiens, UniProt Q9BV23).
T4 sequence (Q9BV23 whole entry): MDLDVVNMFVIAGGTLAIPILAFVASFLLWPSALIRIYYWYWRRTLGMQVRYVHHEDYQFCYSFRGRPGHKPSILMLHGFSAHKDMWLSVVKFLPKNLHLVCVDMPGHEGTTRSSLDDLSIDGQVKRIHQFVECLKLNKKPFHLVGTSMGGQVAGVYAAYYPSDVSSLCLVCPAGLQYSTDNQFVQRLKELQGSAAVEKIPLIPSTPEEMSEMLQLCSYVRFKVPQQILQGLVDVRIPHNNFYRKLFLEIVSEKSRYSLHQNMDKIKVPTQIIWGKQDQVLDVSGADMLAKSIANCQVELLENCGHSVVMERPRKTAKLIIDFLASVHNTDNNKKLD
Description: Inhibition of human ABHD6 expressed in HEK293 cells using 2-OG as substrate preincubated for 30 mins followed by substrate addition and measured after 5 mins by liquid scintillation spectroscopic method. It is filed as cell-based. The gist of the method: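 Homogenate (40 µg) of HEK293 cells stably transfected with hABHD6 or hABHD12, compound preincubated 30 min at 37 °C in […], 0.1% BSA, pH 7.6. DMSO vehicle; WWL70 10 µM or THL 20 µM as positive controls. 10 µM 2-OG added for 5 min at 37 °C, stopped with CHCl₃:MeOH. Aqueous phase counted; no-enzyme blanks and non-transfected HEK293 hydrolysis subtracted.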
The compound `Cc1c(Br)cn(Cc2ccc(F)cc2)c(=O)c1C(=O)NC1CCCCCC1` gave an IC50 above 10000 nM.

In turn, `Cc1c(Br)cnc(OCc2ccc(F)cc2)c1C(=O)NC1CCCCCC1` displayed a half-maximal inhibitory concentration (IC50) of 530 nM.

`COc1ccc(-c2cn(Cc3ccc(F)cc3)c(=O)c(C(=O)NC3CCCCCC3)c2C)cc1` had an IC50 above 10000 nM.

In another assay the test system is U-937. Description: Cytotoxicity against human U937 cells assessed as decrease in cell viability at 0.6 to 40 uM after 48 hrs by MTT assay. It is filed as functional, cell-based. Put shortly: as §1
For the compound `Cc1c(Br)cn(Cc2ccc(F)cc2)c(=O)c1C(=O)NC1CCCCCC1`, the outcome was Active.

As for `Cc1c(Br)cnc(OCc2ccc(F)cc2)c1C(=O)NC1CCCCCC1`, the result was Active.

In the case of `COc1ccc(-c2cn(Cc3ccc(F)cc3)c(=O)c(C(=O)NC3CCCCCC3)c2C)cc1`, the result was Active.

The target of a further assay is T5, Monoglyceride lipase (Homo sapiens, UniProt Q99685).
T5 sequence (Q99685 whole entry): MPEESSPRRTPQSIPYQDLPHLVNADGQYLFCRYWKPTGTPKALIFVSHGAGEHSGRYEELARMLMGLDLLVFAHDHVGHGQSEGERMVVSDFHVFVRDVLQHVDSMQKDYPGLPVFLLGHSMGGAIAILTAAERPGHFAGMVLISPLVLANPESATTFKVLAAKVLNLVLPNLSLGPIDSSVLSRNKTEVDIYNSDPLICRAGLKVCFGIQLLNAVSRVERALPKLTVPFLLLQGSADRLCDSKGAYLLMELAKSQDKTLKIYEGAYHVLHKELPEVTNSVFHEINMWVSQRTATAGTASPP
Description: Inhibition of MAGL in human U937 cells using 2-OG containing […] as substrate preincubated for 30 mins followed by substrate addition and measured after 15 mins by liquid scintillation spectroscopic method. It is filed as cell-based. Put shortly: as §2
Compound `Cc1c(Br)cn(Cc2ccc(F)cc2)c(=O)c1C(=O)NC1CCCCCC1` returned an IC50 above 10000 nM.

For the compound `Cc1c(Br)cnc(OCc2ccc(F)cc2)c1C(=O)NC1CCCCCC1`, the IC50 is above 10000 nM.

As for `COc1ccc(-c2cn(Cc3ccc(F)cc3)c(=O)c(C(=O)NC3CCCCCC3)c2C)cc1`, the IC50 is above 10000 nM.

The target in another assay is T3, Cannabinoid receptor 2. Description: Displacement of [3H]-CP55940 from human CB2 receptor expressed in CHO cell membranes after 90 mins. The gist of the method: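 Membranes expressing hCB1 or hCB2 (stably transfected CHO) in 50 mM Tris-HCl, 2.5 mM EDTA, 5 mM MgCl₂, 0.5% fatty acid-free BSA, pH 7.4. Nonspecific binding with 10 µM […]. GF/B filtration, radioactivity counted, Ki derived. Mean ± SD, at least 3 experiments in triplicate.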
Compound `Cc1c(Br)cn(Cc2ccc(F)cc2)c(=O)c1C(=O)NC1CCCCCC1` yielded a Ki of 3.5 nM.

With `Cc1c(Br)cnc(OCc2ccc(F)cc2)c1C(=O)NC1CCCCCC1`, the Ki worked out at 606 nM.

`COc1ccc(-c2cn(Cc3ccc(F)cc3)c(=O)c(C(=O)NC3CCCCCC3)c2C)cc1` registered a Ki of 7.9 nM.
